In ChEMBL document CHEMBL3861950, “Design, synthesis and evaluation of novel 19F magnetic resonance sensitive protein tyrosine phosphatase inhibitors” (Medchemcomm, 2016):

Legend:
[1] = target: T1, Tyrosine-protein phosphatase non-receptor type 22 (Homo sapiens, UniProt Q9Y2R2); experiment: Inhibition of recombinant LYP (unknown origin) using pNPP as substrate by spectrophotometric method
T1 sequence (Q9Y2R2 whole entry): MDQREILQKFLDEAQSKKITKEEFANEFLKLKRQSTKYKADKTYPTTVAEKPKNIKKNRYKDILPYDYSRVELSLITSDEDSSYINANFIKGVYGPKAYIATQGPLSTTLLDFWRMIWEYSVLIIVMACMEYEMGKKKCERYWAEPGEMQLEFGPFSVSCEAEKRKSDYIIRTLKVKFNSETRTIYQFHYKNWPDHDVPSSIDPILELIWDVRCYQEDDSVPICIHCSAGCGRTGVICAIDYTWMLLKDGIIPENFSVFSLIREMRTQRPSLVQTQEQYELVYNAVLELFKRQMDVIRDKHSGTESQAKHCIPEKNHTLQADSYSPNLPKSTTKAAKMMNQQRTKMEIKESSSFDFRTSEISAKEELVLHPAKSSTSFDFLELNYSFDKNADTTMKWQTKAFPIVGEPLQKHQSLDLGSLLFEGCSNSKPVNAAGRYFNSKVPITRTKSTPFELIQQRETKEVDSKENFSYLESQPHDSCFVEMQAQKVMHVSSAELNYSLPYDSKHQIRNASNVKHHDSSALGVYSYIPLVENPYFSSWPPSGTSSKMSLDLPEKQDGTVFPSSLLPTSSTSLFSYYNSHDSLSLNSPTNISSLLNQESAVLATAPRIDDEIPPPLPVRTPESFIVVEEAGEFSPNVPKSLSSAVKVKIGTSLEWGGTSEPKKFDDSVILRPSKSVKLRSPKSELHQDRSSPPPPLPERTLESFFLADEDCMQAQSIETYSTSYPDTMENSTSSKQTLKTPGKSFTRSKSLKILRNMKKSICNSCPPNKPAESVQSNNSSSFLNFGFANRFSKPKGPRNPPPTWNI
Procedure, shortened: (§1)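 Recombinant PTP prepared in-house, assayed with pNPP substrate in 50 mM 3,3-dimethylglutarate buffer pH 7.0 containing 1 mM EDTA and 150 mM NaCl at 25 °C, in 96-well format. p-Nitrophenol product was quantified by absorbance at 405 nm. Non-enzymatic pNPP hydrolysis was corrected using a no-enzyme control.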

[2] = target: T2, Tyrosine-protein phosphatase non-receptor type 11 (Homo sapiens, UniProt Q06124); experiment: Inhibition of recombinant SHP2 (unknown origin) using pNPP as substrate by spectrophotometric method; procedure, shortened: as §1
T2 sequence (Q06124 whole entry): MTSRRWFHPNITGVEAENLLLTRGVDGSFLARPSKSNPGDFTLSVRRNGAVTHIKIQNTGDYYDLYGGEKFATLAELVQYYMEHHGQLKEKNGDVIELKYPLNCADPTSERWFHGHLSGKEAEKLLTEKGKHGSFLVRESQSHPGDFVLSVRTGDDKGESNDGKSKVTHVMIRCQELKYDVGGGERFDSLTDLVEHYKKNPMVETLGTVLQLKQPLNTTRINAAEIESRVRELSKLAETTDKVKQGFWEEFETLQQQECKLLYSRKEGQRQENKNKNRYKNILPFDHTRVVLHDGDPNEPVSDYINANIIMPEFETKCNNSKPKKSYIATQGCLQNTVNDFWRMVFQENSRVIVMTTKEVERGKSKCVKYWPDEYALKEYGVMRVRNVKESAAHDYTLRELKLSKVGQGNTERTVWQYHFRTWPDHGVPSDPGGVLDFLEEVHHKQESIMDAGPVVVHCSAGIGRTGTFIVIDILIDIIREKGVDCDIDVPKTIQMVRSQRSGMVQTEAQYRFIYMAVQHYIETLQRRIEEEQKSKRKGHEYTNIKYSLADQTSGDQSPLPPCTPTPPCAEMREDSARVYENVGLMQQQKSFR

[3] = target: Tyrosine-protein phosphatase non-receptor type 13 (Homo sapiens, UniProt Q12923); experiment: Inhibition of recombinant FAP1 (unknown origin) using pNPP as substrate by spectrophotometric method; procedure, shortened: as §1
[4] = target: T3, Tyrosine-protein phosphatase non-receptor type 1 (Homo sapiens, UniProt P18031); experiment: Inhibition of recombinant PTP1B (unknown origin) using pNPP as substrate by spectrophotometric method; procedure, shortened: as §1
T3 sequence (P18031 whole entry): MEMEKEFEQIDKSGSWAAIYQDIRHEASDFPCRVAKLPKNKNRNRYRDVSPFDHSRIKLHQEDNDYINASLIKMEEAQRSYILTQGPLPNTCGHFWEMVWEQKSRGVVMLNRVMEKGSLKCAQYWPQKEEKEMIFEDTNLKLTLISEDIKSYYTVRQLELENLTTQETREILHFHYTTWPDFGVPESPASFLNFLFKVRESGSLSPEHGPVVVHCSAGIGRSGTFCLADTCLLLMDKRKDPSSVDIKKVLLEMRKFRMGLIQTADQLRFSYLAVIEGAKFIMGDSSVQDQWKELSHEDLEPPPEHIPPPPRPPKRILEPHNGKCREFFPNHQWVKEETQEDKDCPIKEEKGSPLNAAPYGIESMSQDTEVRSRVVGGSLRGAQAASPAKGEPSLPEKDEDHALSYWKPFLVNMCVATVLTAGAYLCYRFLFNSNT

[5] = Inhibition of recombinant Mycobacterium tuberculosis PTPB using pNPP as substrate by spectrophotometric method
Procedure, shortened: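 Recombinant enzyme made in-house. Substrate pNPP in 50 mM 3,3-dimethylglutarate buffer, pH 7.0, with 1 mM EDTA and 150 mM NaCl, at 25 °C, screened in 96-well format. p-Nitrophenol product read at 405 nm. Non-enzymatic pNPP hydrolysis was corrected using a control without enzyme.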

[6] = target: T4, Receptor-type tyrosine-protein phosphatase C (Homo sapiens, UniProt P08575); experiment: Inhibition of recombinant CD45 (unknown origin) using pNPP as substrate by spectrophotometric method; procedure, shortened: as §1
T4 sequence (P08575 whole entry): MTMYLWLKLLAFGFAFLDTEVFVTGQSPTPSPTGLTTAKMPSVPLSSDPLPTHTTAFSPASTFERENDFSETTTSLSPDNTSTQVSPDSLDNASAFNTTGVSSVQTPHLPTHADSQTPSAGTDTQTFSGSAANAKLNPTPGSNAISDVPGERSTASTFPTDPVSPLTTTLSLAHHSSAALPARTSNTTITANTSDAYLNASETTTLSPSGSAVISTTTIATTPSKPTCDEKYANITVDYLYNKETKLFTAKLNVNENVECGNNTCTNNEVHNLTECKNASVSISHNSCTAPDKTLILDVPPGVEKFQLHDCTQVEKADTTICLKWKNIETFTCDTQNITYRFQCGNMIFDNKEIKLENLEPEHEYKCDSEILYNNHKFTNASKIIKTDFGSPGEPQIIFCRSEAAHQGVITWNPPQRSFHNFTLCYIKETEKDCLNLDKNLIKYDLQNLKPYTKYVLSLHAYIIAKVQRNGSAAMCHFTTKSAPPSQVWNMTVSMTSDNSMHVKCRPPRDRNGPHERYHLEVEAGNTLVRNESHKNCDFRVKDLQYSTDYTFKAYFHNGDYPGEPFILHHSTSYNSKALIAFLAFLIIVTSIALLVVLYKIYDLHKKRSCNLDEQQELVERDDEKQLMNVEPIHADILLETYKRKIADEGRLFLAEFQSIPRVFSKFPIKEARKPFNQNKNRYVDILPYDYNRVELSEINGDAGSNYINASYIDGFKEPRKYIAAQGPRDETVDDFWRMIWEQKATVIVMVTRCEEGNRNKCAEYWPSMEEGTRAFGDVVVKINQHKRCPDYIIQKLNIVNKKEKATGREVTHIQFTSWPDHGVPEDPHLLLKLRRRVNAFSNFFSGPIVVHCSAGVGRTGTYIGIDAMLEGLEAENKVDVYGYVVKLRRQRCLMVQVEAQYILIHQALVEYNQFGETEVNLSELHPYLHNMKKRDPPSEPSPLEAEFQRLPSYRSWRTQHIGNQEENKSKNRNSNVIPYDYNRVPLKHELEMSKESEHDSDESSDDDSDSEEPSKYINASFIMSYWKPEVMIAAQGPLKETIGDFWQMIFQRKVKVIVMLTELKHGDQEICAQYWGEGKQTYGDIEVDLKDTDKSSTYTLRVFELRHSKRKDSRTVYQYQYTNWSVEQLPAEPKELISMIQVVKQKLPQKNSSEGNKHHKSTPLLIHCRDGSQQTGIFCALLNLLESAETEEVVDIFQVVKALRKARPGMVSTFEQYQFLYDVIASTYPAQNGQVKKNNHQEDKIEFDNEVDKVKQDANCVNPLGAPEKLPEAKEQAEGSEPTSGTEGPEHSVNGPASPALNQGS

Sequence of Tyrosine-protein phosphatase non-receptor type 13 (Q12923 whole entry): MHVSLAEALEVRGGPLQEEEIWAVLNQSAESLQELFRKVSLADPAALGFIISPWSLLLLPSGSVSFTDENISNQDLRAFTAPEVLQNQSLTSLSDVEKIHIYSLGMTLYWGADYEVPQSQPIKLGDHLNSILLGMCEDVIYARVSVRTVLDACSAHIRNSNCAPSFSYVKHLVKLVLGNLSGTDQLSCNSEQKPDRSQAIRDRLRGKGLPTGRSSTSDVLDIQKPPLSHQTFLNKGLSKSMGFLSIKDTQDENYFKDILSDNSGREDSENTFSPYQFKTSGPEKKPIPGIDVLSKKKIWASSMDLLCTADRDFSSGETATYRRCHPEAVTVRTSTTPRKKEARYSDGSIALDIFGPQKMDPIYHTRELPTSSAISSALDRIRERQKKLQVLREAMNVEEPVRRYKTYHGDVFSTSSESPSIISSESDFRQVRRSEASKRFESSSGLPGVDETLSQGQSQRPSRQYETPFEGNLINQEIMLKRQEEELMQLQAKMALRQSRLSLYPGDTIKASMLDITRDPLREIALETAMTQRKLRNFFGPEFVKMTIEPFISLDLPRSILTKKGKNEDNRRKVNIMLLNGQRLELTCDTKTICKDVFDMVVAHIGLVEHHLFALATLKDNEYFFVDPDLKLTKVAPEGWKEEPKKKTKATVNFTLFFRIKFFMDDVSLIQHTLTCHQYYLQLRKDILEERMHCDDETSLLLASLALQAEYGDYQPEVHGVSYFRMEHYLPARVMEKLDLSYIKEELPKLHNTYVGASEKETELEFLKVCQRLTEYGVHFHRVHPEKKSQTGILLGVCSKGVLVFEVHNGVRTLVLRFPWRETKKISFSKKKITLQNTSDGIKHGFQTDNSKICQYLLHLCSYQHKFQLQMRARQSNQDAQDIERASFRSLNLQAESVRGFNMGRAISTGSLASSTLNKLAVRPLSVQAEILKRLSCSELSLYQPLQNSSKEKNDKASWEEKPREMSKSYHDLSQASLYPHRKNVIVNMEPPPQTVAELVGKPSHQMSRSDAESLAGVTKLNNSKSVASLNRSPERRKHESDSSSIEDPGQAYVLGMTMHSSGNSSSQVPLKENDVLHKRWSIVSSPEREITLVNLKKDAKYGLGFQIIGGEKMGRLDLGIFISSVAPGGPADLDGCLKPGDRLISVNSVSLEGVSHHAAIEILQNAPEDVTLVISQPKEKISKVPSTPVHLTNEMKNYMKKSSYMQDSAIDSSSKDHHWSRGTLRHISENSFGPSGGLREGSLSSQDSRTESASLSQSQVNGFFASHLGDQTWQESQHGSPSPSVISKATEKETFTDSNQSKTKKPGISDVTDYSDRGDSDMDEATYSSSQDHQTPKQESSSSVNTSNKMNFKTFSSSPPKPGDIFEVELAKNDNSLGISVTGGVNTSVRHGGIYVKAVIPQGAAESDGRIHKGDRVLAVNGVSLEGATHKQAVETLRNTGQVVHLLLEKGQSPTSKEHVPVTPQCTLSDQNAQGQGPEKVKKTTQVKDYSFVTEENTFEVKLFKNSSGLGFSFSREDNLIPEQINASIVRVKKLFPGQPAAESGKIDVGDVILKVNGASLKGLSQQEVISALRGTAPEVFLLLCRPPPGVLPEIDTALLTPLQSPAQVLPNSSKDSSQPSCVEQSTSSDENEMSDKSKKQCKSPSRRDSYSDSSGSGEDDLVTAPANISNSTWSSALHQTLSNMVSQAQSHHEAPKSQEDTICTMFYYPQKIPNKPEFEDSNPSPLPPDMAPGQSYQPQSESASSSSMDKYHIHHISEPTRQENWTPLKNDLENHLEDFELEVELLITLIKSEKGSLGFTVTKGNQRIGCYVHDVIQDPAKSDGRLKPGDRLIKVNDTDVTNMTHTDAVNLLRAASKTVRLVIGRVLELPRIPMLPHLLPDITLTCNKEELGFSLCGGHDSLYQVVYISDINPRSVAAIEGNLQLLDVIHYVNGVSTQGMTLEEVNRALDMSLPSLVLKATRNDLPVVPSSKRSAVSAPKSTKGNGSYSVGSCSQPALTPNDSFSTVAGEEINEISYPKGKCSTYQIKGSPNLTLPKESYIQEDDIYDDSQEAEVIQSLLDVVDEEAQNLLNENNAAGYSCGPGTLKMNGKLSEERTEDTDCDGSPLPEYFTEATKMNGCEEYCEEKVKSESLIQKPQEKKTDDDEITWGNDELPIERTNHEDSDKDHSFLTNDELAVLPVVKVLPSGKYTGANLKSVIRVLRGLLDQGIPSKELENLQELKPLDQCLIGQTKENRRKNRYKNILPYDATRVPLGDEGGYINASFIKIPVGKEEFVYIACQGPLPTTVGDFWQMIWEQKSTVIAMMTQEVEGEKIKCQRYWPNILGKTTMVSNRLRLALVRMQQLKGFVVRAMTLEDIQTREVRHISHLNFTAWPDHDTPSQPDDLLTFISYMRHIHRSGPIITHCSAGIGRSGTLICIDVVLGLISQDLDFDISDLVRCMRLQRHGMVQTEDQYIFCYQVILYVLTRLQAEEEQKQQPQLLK

| SMILES | IC50 [1] | IC50 [2] | IC50 [3] | IC50 [4] | IC50 [5] | IC50 [6] |
| --- | --- | --- | --- | --- | --- | --- |
| Cc1ccc(O)c(C(O)(C(F)(F)F)C(F)(F)F)c1 | 303 µM | 202 µM | 454 µM | 360 µM | 180 µM | 207 µM |
| O=C(COc1ccc2cc(C(O)(C(F)(F)F)C(F)(F)F)c(O)cc2c1)NC1CC1 | > 20 µM | > 20 µM | > 20 µM | > 20 µM | > 20 µM | > 20 µM |
| O=C(COc1ccc2cc(C(O)(C(F)(F)F)C(F)(F)F)c(O)cc2c1)Nc1nc2ccccc2s1 | 14.3 µM | 12.8 µM | 9.9 µM | > 20 µM | 2.6 µM | 10.9 µM |
| O=C(COc1ccc2cc(C(O)(C(F)(F)F)C(F)(F)F)c(O)cc2c1)Nc1cccc2ccccc12 | > 20 µM | > 20 µM | > 20 µM | > 20 µM | 4.7 µM | 29.1 µM |
| Oc1c(-c2ccccc2)cccc1C(O)(C(F)(F)F)C(F)(F)F | 268 µM | 136 µM | 449 µM | 422 µM | 148 µM | 157 µM |
